According to ChEMBL document CHEMBL1121728, “Synthesis and antitumor activity of an acyclonucleoside derivative of 5-fluorouracil” (1981):
pIC50: −log10 of the molar value.

Key:
L1210 [1] = experiment: Inhibition against L1210 mouse leukemia cells; No effect; assay type: functional; conditions: read-out: ID50 (the source's name)
P388 [2] = experiment: Percent increase in life span against mice infected with P388 leukemia at a dose of 20 […] in q.d. 1-9 schedule; assay type: functional, Mus musculus
How it was run: (§1)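 Male B6D2F1J mice, five per group, received 10^6 P388 leukemia cells ip on day 0. Treatment was ip in water on q.d. 1-4, b.i.d. × 4 or q.d. 1-9 schedules. Survival was recorded, and increase in life span (ILS) was calculated relative to untreated controls. Toxicity was judged by weight loss.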

P388 [3] = experiment: Compound was evaluated for the 7-day percent change in weight of mice infected with P388 leukemia at a dose of 20 […] in b.i.d. x 4 schedule; assay type: functional, Mus musculus
How it was run: (§2)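 Groups of five male B6D2F1J mice were inoculated ip with 10^6 P388 cells on day 0. Drugs were given ip in water on q.d. 1-4, b.i.d. × 4 or q.d. 1-9 schedules. Animals were weighed on days 1 and 7, and weight change was expressed as a percentage.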

P388 [4] = experiment: Compound was evaluated for the median survival time of mice infected with P388 leukemia at a dose of 40 […] in q.d. 1-9 schedule; assay type: functional, Mus musculus; how it was run: as §1
P388 [5] = experiment: Compound was evaluated for the 7-day percent change in weight of mice infected with P388 leukemia at a dose of 40 […] in b.i.d. x 4 schedule; assay type: functional, Mus musculus; how it was run: as §2
P388 [6] = experiment: Compound was evaluated for the 7-day percent change in weight of mice infected with P388 leukemia at a dose of 20 […] in q.d. 1-4 schedule; assay type: functional, Mus musculus; how it was run: as §2
L1210 [7] = experiment: Inhibition against L1210 mouse leukemia cells; assay type: functional; conditions: read-out: ID50 (the source's name)
How it was run: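 Growth inhibition of L1210 mouse leukemia cells in culture, reported as ID50 (molar concentration).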

P388 [8] = experiment: Compound was evaluated for the median survival time of mice infected with P388 leukemia at a dose of 20 […] in b.i.d. x 4 schedule; assay type: functional, Mus musculus; how it was run: as §1
P388 [9] = experiment: Compound was evaluated for the 7-day percent change in weight of mice infected with P388 leukemia at a dose of 40 […] in q.d. 1-4 schedule; assay type: functional, Mus musculus; how it was run: as §2
P388 [10] = experiment: Compound was evaluated for the 7-day percent change in weight of mice infected with P388 leukemia at a dose of 40 […] in q.d. 1-9 schedule; assay type: functional, Mus musculus; how it was run: as §2
P388 [11] = experiment: Compound was evaluated for the median survival time of mice infected with P388 leukemia at a dose of 40 […] in q.d. 1-4 schedule; assay type: functional, Mus musculus; how it was run: as §1
P388 [12] = experiment: Compound was evaluated for the median survival time of mice infected with P388 leukemia at a dose of 20 […] in q.d. 1-4 schedule; assay type: functional, Mus musculus; how it was run: as §1
P388 [13] = experiment: Compound was evaluated for the median survival time of mice infected with P388 leukemia at a dose of 20 […] in q.d. 1-9 schedule; assay type: functional, Mus musculus; how it was run: as §1
P388 [14] = experiment: Compound was evaluated for the median survival time of mice infected with P388 leukemia at a dose of 40 […] in b.i.d. x 4 schedule; assay type: functional, Mus musculus
L1210 [15] = experiment: Inhibition against L1210 mouse leukemia cells; Inactive; assay type: functional; conditions: read-out: ID50 (the source's name)
P388 [16] = experiment: Compound was evaluated for the median survival time of mice infected with P388 leukemia at a dose of 240 […] in q.d. 1-9 schedule; assay type: functional, Mus musculus; how it was run: as §1
P388 [17] = experiment: Compound was evaluated for the median survival time of mice infected with P388 leukemia at a dose of 100 […] in q.d. 1-4 schedule; assay type: functional, Mus musculus; how it was run: as §1
P388 [18] = experiment: Percent increase in survival of P388 leukemic mice at a compound dose 400 mg/kg (b.i.d. x 4) or 240 mg/kg (q.d. 1-9) was given intraperitoneally in water; assay type: functional, Mus musculus; how it was run: as §1
P388 [19] = experiment: Compound was evaluated for the median survival time of mice infected with P388 leukemia at a dose of 100 […] in b.i.d. x 4 schedule; assay type: functional, Mus musculus; how it was run: as §1
P388 [20] = experiment: Compound was evaluated for the 7-day percent change in weight of mice infected with P388 leukemia at a dose of 50 […] in b.i.d. x 4 schedule; assay type: functional, Mus musculus
How it was run: (§3)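 Male B6D2F₁J mice in groups of five received 10⁶ P388 cells ip on day 0. Compound was then given ip in water on the stated schedule. Body weights were taken on days 1 and 7, and the change is expressed as a percentage. Survival was also recorded as percent increase in life span.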

P388 [21] = experiment: Compound was evaluated for the 7-day percent change in weight of mice infected with P388 leukemia at a dose of 100 […] in b.i.d. x 4 schedule; assay type: functional, Mus musculus; how it was run: as §3
P388 [22] = experiment: Compound was evaluated for the median survival time of mice infected with P388 leukemia at a dose of 200 […] in q.d. 1-4 schedule; assay type: functional, Mus musculus; how it was run: as §1
P388 [23] = experiment: Compound was evaluated for the median survival time of mice infected with P388 leukemia at a dose of 60 […] in q.d. 1-9 schedule; assay type: functional, Mus musculus; how it was run: as §1
P388 [24] = experiment: Compound was evaluated for the 7-day percent change in weight of mice infected with P388 leukemia at a dose of 200 […] in b.i.d. x 4 schedule; assay type: functional, Mus musculus; how it was run: as §3
P388 [25] = experiment: Compound was evaluated for the 7-day percent change in weight of mice infected with P388 leukemia at a dose of 100 […] in q.d. 1-4 schedule; assay type: functional, Mus musculus; how it was run: as §3
P388 [26] = experiment: Compound was evaluated for the 7-day percent change in weight of mice infected with P388 leukemia at a dose of 200 […] in q.d. 1-4 schedule; assay type: functional, Mus musculus; how it was run: as §3
P388 [27] = experiment: Compound was evaluated for the median survival time of mice infected with P388 leukemia at a dose of 400 […] in b.i.d. x 4 schedule; assay type: functional, Mus musculus; how it was run: as §1
P388 [28] = experiment: Compound was evaluated for the 7-day percent change in weight of mice infected with P388 leukemia at a dose of 120 […] in q.d. 1-9 schedule; assay type: functional, Mus musculus; how it was run: as §3
P388 [29] = experiment: Compound was evaluated for the 7-day percent change in weight of mice infected with P388 leukemia at a dose of 240 […] in q.d. 1-9 schedule; assay type: functional, Mus musculus; how it was run: as §3
P388 [30] = experiment: Compound was evaluated for the median survival time of mice infected with P388 leukemia at a dose of 120 […] in q.d. 1-9 schedule; assay type: functional, Mus musculus; how it was run: as §1
P388 [31] = experiment: Compound was evaluated for the 7-day percent change in weight of mice infected with P388 leukemia at a dose of 50 […] in q.d. 1-4 schedule; assay type: functional, Mus musculus; how it was run: as §3
P388 [32] = experiment: Compound was evaluated for the 7-day percent change in weight of mice infected with P388 leukemia at a dose of 400 […] in b.i.d. x 4 schedule; assay type: functional, Mus musculus; how it was run: as §3
P388 [33] = experiment: Compound was evaluated for the median survival time of mice infected with P388 leukemia at a dose of 200 […] in b.i.d. x 4 schedule; assay type: functional, Mus musculus; how it was run: as §1
P388 [34] = experiment: Compound was evaluated for the median survival time of mice infected with P388 leukemia at a dose of 50 […] in q.d. 1-4 schedule; assay type: functional, Mus musculus; how it was run: as §1
P388 [35] = experiment: 7-day weight change in mice infected with P388 leukemia at a dose of 60 […] in q.d. 1-9 schedule
P388 [36] = experiment: Compound was evaluated for the median survival time of mice infected with P388 leukemia at a dose of 50 […] in b.i.d. x 4 schedule; assay type: functional, Mus musculus; how it was run: as §1

`O=c1[nH]c(=O)n(COCCO)cc1I` gave a pIC50 (L1210 [1]) of 3.00.
`O=c1[nH]cc(F)c(=O)[nH]1` [FLUOROURACIL] gave a Weight change (P388 [2]) of -2%, a Weight change (P388 [3]) of 9% and a Median survival (P388 [4]) of 12 days. The Weight change (P388 [5]) was -12%, the Weight change (P388 [6]) was -5% and the pIC50 (L1210 [7]) was 6.00. The Median survival (P388 [8]) was 19 days, the Weight change (P388 [9]) was -29% and the Weight change (P388 [10]) was -23%. The Median survival (P388 [11]) was 10 days, the Median survival (P388 [12]) was 23 days and the Median survival (P388 [13]) was 21 days. For the same molecule, the Median survival (P388 [14]) was 12 days.
With `Nc1nc(=O)n(COCCO)cc1F` the pIC50 (L1210 [15]) was 4.00.
`O=c1[nH]c(=O)n(COCCO)cc1F` was tested, and the Median survival (P388 [16]) was 21 days, the Median survival (P388 [17]) was 15 days and the Increase (P388 [18]) was 75%. It also gave a Median survival (P388 [19]) of 17 days, a Weight change (P388 [20]) of 5% and a Weight change (P388 [21]) of 4%. For the same molecule, the Median survival (P388 [22]) was 17 days, the pIC50 (L1210 [7]) was 4.77 and the Median survival (P388 [23]) was 16 days. For the same molecule, the Weight change (P388 [24]) was 4%, the Weight change (P388 [25]) was 6% and the Weight change (P388 [26]) was 6%. It also gave a Median survival (P388 [27]) of 21 days, a Weight change (P388 [28]) of 0% and a Weight change (P388 [29]) of 0%. For the same molecule, the Median survival (P388 [30]) was 18 days, the Weight change (P388 [31]) was 7% and the Weight change (P388 [32]) was 0%. For the same molecule, the Median survival (P388 [33]) was 20 days, the Median survival (P388 [34]) was 14 days and the 7-day weight change (P388 [35]) was 8%. The Median survival (P388 [36]) was 16 days.
`O=c1[nH]c(=O)n(COCCO)cc1Br` was tested, and the pIC50 (L1210 [1]) was 3.00.
